VIM-2 inh = inhibitors of Pseudomonas aeruginosa VIM-2 metallo-beta-lactamase; purified VIM-2, nitrocefin hydrolysis, epi-absorbance fluorescence; inhibition, % at 5.6 µM; 290,000 tested, 0.89% active; AID 1527;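 active = inhibition above the mean of all tested compounds plus 3 SD, cutoff set per screening run, cut at about 7.5% in these data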;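 also: red hydrolysis product quenches plate fluorescence so inhibitors raise well fluorescence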
PHOSPHO1 inh = PHOSPHO1 (human) inhibition; Q8TCT1; AID 1565; 290,000 tested, 1.1% active; inhibition, % at 13.3 µM; recombinant PHOSPHO1, absorbance phosphatase assay; in the data active = inhibition above about 60%
Target sequence (Q8TCT1 whole entry, looked up): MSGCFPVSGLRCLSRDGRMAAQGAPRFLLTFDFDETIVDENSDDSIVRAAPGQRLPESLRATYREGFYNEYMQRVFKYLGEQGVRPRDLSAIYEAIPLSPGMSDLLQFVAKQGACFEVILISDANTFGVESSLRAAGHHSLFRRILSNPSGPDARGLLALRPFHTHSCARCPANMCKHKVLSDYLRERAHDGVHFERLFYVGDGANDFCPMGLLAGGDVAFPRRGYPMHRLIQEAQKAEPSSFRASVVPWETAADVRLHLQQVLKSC
Yeast superoxide = lowers age-related superoxide in aged yeast cells | S. cerevisiae aged cells, superoxide DHE fluorescence; stronger effect = lower value | superoxide response (% of plate mean), % at 10 µM | 330,000 tested, 0.18% active | AID 2690;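 active = superoxide response under a set limit, about three screen SD below normal, cut at about 65% in these data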;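 also: yeast aged for seven days with compound at 30 °C before DHE staining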
PvdQ acylase = P. aeruginosa PvdQ acylase inhibition; purified PvdQ acylase, fluorescence plate reader; inhibition, % at 10 µM; 340,000 tested, 0.063% active; AID 488965; in the data active = inhibition above about 30%, passing the limit was not always enough
IMP-1 inhibitor = inhibitors of Pseudomonas aeruginosa IMP-1 metallo-beta-lactamase; purified IMP-1, nitrocefin hydrolysis, epi-absorbance fluorescence; inhibition, % at 5.6 µM; 290,000 tested, 0.45% active;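 active = inhibition above the mean plus 3 SD of all compounds in the same screening run, cut at about 4.5% in these data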
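Material – recombinant IMP-1 enzyme, purified · Amount – IMP-1 0.2 nM before substrate addition · Medium – HEPES buffer pH 7.1 with ZnSO4 and Brij 35 · Timing – 25 °C, 15 min preincubation, 25 min reaction · Measured by – plate fluorescence quenching by hydrolysis product, ex 480/em 530 nm · Read-out – percent enzyme inhibition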
Large screens that a line does not name were inactive. Only some compounds are listed: those with a hit (about 2.2% of all), similar ones and a draw of the others.

C=CCn1c(-c2cc(OC)cc(OC)c2)n[nH]c1=S	PHOSPHO1 inh 97
CC(=O)c1sc2nsc(SCCN3CCCCC3)c2c1N	PHOSPHO1 inh 70
Cc1nn(CCc2n[nH]c(=S)n2-c2ccc(F)cc2)c(C)c1[N+](=O)[O-]	PHOSPHO1 inh 94
CC(C)(C#CCN1CCCCC1)OCCOC(c1ccccc1)c1ccccc1	none
Cc1c(CCC(=O)NCCCn2ccnc2)c(=O)oc2c(C)c3occ(C(C)(C)C)c3cc12	VIM-2 inh 8.1
CCOc1ccc(CCNC(=O)CS(=O)(=O)Cc2nc(-c3ccc(OC)cc3)oc2C)cc1	PHOSPHO1 inh 63.9
O=C(Nc1ccc(Cl)cc1)N1CC=CCC1	IMP-1 inhibitor 8.1
Cc1cc(NCCN2CCCCC2)n2c(nc3ccccc32)c1C#N	VIM-2 inh 8.7 (no result: Yeast superoxide, PvdQ acylase)
O=C(CCS(=O)(=O)c1ccccc1)N1CCN(c2ccc(F)cc2)CC1	none
CC(C)CCNC(=O)c1cccc(Cl)c1	PvdQ acylase 39
CCOC(=O)C1CCN(C(=O)c2cc3c(=O)n4cccc(C)c4nc3s2)CC1	VIM-2 inh 10
CC(C)(C)C(=O)Nc1nnc(CCc2ccccc2)s1	none
O=C(COC(=O)Cc1ccc(Cl)cc1)NCc1cccs1	none (no result: VIM-2 inh, PHOSPHO1 inh, IMP-1 inhibitor)
Cn1c2ccccc2c2c(C(=O)NCCCN3CCCC3=O)cn(C3CCCCC3)c(=O)c21	none
CCn1c(SCC(=O)c2ccc3ccccc3c2)nnc1-c1ccco1	PHOSPHO1 inh 73.3
C=CCSc1nnc(-c2cc3c(-c4ccccc4)nn(C)c3s2)n1C	VIM-2 inh 9.5
CC(C)(C)NC(=O)C(c1ccc(-c2ccccc2)cc1)N(C[C@H]1CC[C@@H]([C@@H]2CC[C@H](CO)O2)O1)C(=O)c1ccc(C(C)(C)C)cc1 (stereo partly drawn)	none (no result: VIM-2 inh, PHOSPHO1 inh, IMP-1 inhibitor)
CCOc1cc(/C=N/Nc2nn3cnnc3c3ccccc23)ccc1O	none
COc1ccc2noc3c2c1C(=O)c1ccccc1-3	none (no result: VIM-2 inh, PHOSPHO1 inh, IMP-1 inhibitor)
Cc1c2c(n3c(nc4ccccc43)c1C#N)N(c1ccccc1)CC2	none (no result: Yeast superoxide, PvdQ acylase)
CCCn1c(/C=C/c2cc[n+](C)cc2)nc2ccccc21	none
CCOC(=O)CNC(=O)c1cccs1	none
CC(C)(C)OC(=O)C[C@H]1C/C=C\C[C@@H](CC(=O)N(CCO)Cc2ccccc2)C(=O)N[C@H](Cc2c[nH]c3ccccc23)COC1=O	none (no result: VIM-2 inh, PHOSPHO1 inh, IMP-1 inhibitor)
COc1ccc(-c2nnc(NC(=O)c3ccc(S(=O)(=O)N4CCCc5ccccc54)cc3)o2)cc1	none
CC(C)n1c(-c2ccc(C(C)(C)C)cc2)n[nH]c1=S	PHOSPHO1 inh 99
CC(C)c1cc(CN2C(C)COCC2C)cc(C(C)C)c1O (stereo not drawn)	none (no result: VIM-2 inh, PHOSPHO1 inh, Yeast superoxide, IMP-1 inhibitor)
Nc1nc(-c2ccc(-n3nncc3-c3ccco3)cc2)cs1	none (no result: PvdQ acylase)
Cc1cc(NC(=O)CSc2nnc(-c3cccnc3)n2N)no1	PHOSPHO1 inh 74
O=c1oc2c(CN3CCOCC3)c(O)ccc2c2c1CCCC2	none
CNC(=S)N/N=C/c1ccc(-c2cc([N+](=O)[O-])ccc2Cl)o1	none
O=C1S/C(=C\C=C\c2ccco2)C(=O)N1c1ccc(O)cc1	IMP-1 inhibitor 7.2
C=CCn1c(-c2ccoc2)n[nH]c1=S	VIM-2 inh 10
Cc1ccc(C2CC2c2n[nH]c(=S)n2-c2ccc(C)cc2)cc1 (stereo not drawn)	PHOSPHO1 inh 90
Nn1c(SCC(=O)Nc2ccccc2F)nnc1-c1cccnc1	PHOSPHO1 inh 69
CC(C)(C)c1nc(S(=O)(=O)c2ccc(Cl)cc2)c(N2CCOCC2)o1	PHOSPHO1 inh 62.7
COCCN(C(=O)Nc1ccc(OC)cc1)c1nc2ccccc2s1	none (no result: PHOSPHO1 inh)
CC(=O)N(Cc1ccccc1C)c1cccc(C)c1C	none
S=C(Nc1ccc2nc(-c3ccccn3)c(-c3ccccn3)nc2c1)N1CCCCC1	PHOSPHO1 inh 87 (no result: Yeast superoxide)
COC(=O)c1ccc(NC(=O)C2CCN(C(=O)c3cc(OC)c(OC)c(OC)c3)CC2)cc1	PHOSPHO1 inh 106
CCn1c(SCC(=O)N(C(C)C)C(C)C)nnc1-c1cc2ccccc2cc1O	VIM-2 inh 11.8
COc1ccc(C(=O)C(C)OC(=O)COc2ccccc2)cc1 (stereo not drawn)	none (no result: VIM-2 inh, PHOSPHO1 inh, IMP-1 inhibitor)
O=C(Nc1nnc(-c2ccco2)s1)c1ccccc1	PHOSPHO1 inh 74

Screening results (PubChem BioAssay)
